Experiments:
[1] = Evaluated for Pharmacokinetic property: Area under the curve; type: ADME; parameters: concentration or dose not given beside the values
[2] = system: Syrian golden hamster; assay: Suppression of Hamster ethanol intake by 0.07 mmol o.d. i.p.; type: functional, Mesocricetus auratus
In short: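 Male Syrian golden hamsters (80-120 g) at 23 °C on a 12/12-h cycle had free access to chow, water and 15% ethanol. Baseline was 6 days of daily ip saline with 0.5% DMSO. Then 0.07 mmol ip daily for 6 days. 24-h ethanol intake recorded. Mean ± SD of 4-6 hamsters.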

[3] = Evaluated for time required to reach maximum concentration in plasma; type: ADME
[4] = species on record: Mesocricetus auratus; assay: Evaluated for the 5-HIAL accumulation in isolated Hamster Liver Mitochondria at the 3 uM
[5] = system: Aldehyde dehydrogenase, mitochondrial (Mesocricetus auratus); assay: Accumulation of 5 HIAL in isolated Hamster Liver Mitochondria at 0.9 uM.
[6] = system: Aldehyde dehydrogenase, mitochondrial (Mesocricetus auratus); assay: Accumulation of 5 HIAL in isolated Hamster Liver Mitochondria at 9 uM.
[7] = system: Aldehyde dehydrogenase, mitochondrial (Mesocricetus auratus); assay: Accumulation of 5 HIAL in isolated Hamster Liver Mitochondria at 0.3 uM.
[8] = target: Monoamine oxidase (Mesocricetus auratus); assay: Inhibition of Hamster Liver mitochondrial Monoamine oxidase.
[9] = system: Aldehyde dehydrogenase, mitochondrial (Mesocricetus auratus); assay: Accumulation of 5 HIAL in isolated Hamster Liver Mitochondria at 3 uM.
[10] = species on record: Mesocricetus auratus; assay: Evaluated for percentage inhibition of 5-HIAA formation in isolated Hamster Liver Mitochondria at the 9 uM

Row | Structure (SMILES) | AUC [1] [nM hr ml] | Suppression [2] [%] | Tmax [3] [h] | Control [4] [%] | Control [5] [%] | Control [6] [%] | Control [7] [%] | IC50 [8] [nM] | Control [9] [%] | inhibition [10] [%]
1 | O=c1cc(-c2ccccc2)oc2cc(O)cc(O)c12 [CHRYSIN] | 110 | 0 | 1 |  |  |  |  |  |  | 
2 | O=c1c(-c2ccc(O)cc2)coc2cc(O)cc(O)c12 [GENISTEIN] | 134 | 0 | 1 |  |  |  |  |  |  | 
3 | O=C(O)CCCCCCCCCCOc1ccc2c(=O)c(-c3ccc(O)cc3)coc2c1 | 56 | 86 | 0.5 |  |  |  |  |  |  | 
4 | O=c1cc(-c2ccccc2)oc2c(O)c(O)ccc12 [7,8-DIHYDROXYFLAVONE] | 111 | 0 | 0.5 | 79.1 |  |  |  |  |  | 
5 | O=c1c(-c2ccc(O)cc2)coc2cc(OCCCBr)ccc12 | 73 | 0 | 2 |  | 57.8 | 20.5 | 75.8 | 150 | 34.7 | 
6 | O=c1c(-c2ccc(O)cc2)coc2cc(O[C@@H]3O[C@H](CO)[C@@H](O)[C@H](O)[C@H]3O)ccc12 [DAIDZIN] | 120 | 62 | 1 |  |  |  |  |  |  | 
7 | COc1ccc(-c2coc3cc(O)cc(O)c3c2=O)cc1 [BIOCHANIN] | 99 | 0 | 1 |  |  |  |  |  |  | 
8 | O=c1c(-c2ccc(O)cc2)coc2cc(O)ccc12 [DAIDZEIN] | 130 | 22 | 1 |  |  |  |  |  |  | 80.6
9 | O=C(O)CCCCCCOc1ccc2c(=O)c(-c3ccc(O)cc3)coc2c1 | 68 | 69 | 0.5 |  | 265 | 192 | 310 | 2100 | 228 | 
10 | O=c1c(-c2ccc(O)cc2)coc2cc(OCCCCBr)ccc12 | 68 | 14 | 2 |  | 116 | 42.9 | 112 | 4000 | 87.7 | 
11 | CCOc1ccc2c(=O)c(-c3ccc(O)cc3)coc2c1 | 38 | 0 | 1 |  | 62.9 | 17.8 | 88.6 | 300 | 34.3 | 
12 | C=CCOc1ccc2c(=O)c(-c3ccc(O)cc3)coc2c1 | 29 | 0 | 1 |  | 91 | 26.7 | 106 | 450 | 56.1 | 
13 | O=C(O)CCCCCOc1ccc2c(=O)c(-c3ccc(O)cc3)coc2c1 | 77 | 69 | 0.5 |  |  |  |  |  |  | 
14 | O=c1c(-c2ccc(O)cc2)coc2cc(OCCCCCCBr)ccc12 | 62 | 29 | 2 |  | 112 | 74 | 144 | 2000 | 108 | 
15 | O=C(O)CCCCCCCCCOc1ccc2c(=O)c(-c3ccc(O)cc3)coc2c1 | 73 | 84 | 0.5 |  | 233 | 129 | 234 | 10000 | 189 | 
16 | O=c1c(-c2ccc(O)cc2)coc2cc(OCC(O)CO)ccc12 (stereo not drawn) | 141 | 0 | 0.5 |  | 97.5 | 30.5 | 112 | 1700 | 63 | 
17 | O=c1c(-c2ccc(O)cc2)coc2cc(OCCC3OCCCO3)ccc12 | 99 | 32 | 0.5 |  | 176 | 86.1 | 165 | 7000 | 141 | 
